Source: ChEMBL document CHEMBL1157579, “Discovery of potent sulfonamide P4-capped ketoamide second generation inhibitors of hepatitis C virus NS3 serine protease with favorable pharmacokinetic profiles in preclinical species” (Bioorg Med Chem, 2010)

Assays:
[1] = Inhibition of HCV NS4A-tethered single chain NS3 serine protease assessed as Ac-DTEDVVP(Nva)- O-PAP substrate hydrolysis by spectrophotometric assay; set-up: species or system Hepacivirus hominis
Method in brief: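 Ki* reported for a single P1 diastereomer, within twofold at 95% confidence limit.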

[2] = system: Hepatitis C virus; assay: Antiviral activity against Hepatitis C virus genotype 1 by replicon assay; assay type: functional, organism-based, Hepacivirus hominis
[3] = Selectivity index, ratio of Ki for HNE to Ki for NS4A-tethered single chain NS3 serine protease
Method in brief: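 Compounds tested against human neutrophil elastase as a counter-protease; selectivity expressed as HNE Ki divided by HCV NS3 protease Ki.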

[4] = AUC (0 to 6 hrs) in rat at 10 mg/kg, po; assay type: ADME, organism-based; set-up: time < 6 hr, dose 10 mg/kg, route oral; conditions: plasma
[5] = AUC (0 to 6 hrs) in dog at 2 mg/kg, po; assay type: ADME, organism-based, Canis lupus familiaris; set-up: time < 6 hr, dose 2 mg/kg, route oral; conditions: plasma
[6] = AUC (0 to 6 hrs) in monkey at 10 mg/kg, po; assay type: ADME, organism-based, Macaca mulatta; set-up: time < 6 hr, dose 10 mg/kg, route oral; conditions: rhesus monkey, plasma
[7] = AUC (0 to 6 hrs) in dog at 3 mg/kg, po; assay type: ADME, organism-based, Canis lupus familiaris; set-up: time < 6 hr, dose 3 mg/kg, route oral; conditions: plasma

Row | Ki [1] | EC90 [2] | Ratio Ki [3] | AUC(0-t) at 6 h [4] | AUC(0-t) at 6 h [5] | AUC(0-t) at 6 h [6] | AUC(0-t) at 6 h [7] | SMILES
1 | 6 nM | 55 nM | 82 | 0.6 µM·h | 6.1 µM·h | 0.1 µM·h | – | CCC[C@H](NC(=O)[C@@H]1[C@@H]2[C@H](CN1C(=O)[C@@H](NC(=O)NC1(CS(=O)(=O)N(C)C)CCCCC1)C(C)(C)C)C2(C)C)C(=O)C(=O)NC1CC1
2 | 4 nM | 20 nM | 340 | 0.1 µM·h | – | – | – | CCC[C@H](NC(=O)[C@@H]1[C@@H]2[C@H](CN1C(=O)[C@@H](NC(=O)NC1([C@@H]3CCN(C)S3(=O)=O)CCCCC1)C(C)(C)C)C2(C)C)C(=O)C(=O)NC1CC1
3 | 9 nM | 65 nM | 64 | 1.5 µM·h | 0.5 µM·h | 0.1 µM·h | – | CCC[C@H](NC(=O)[C@@H]1[C@@H]2[C@H](CN1C(=O)[C@@H](NC(=O)NC1(CS(=O)(=O)N(C)CC)CCCCC1)C(C)(C)C)C2(C)C)C(=O)C(=O)NC1CC1
4 | 7 nM | 70 nM | 97 | 0.9 µM·h | 0.2 µM·h | – | – | CCC[C@H](NC(=O)[C@@H]1[C@@H]2[C@H](CN1C(=O)[C@@H](NC(=O)NC1(CS(=O)(=O)N(C)C(C)C)CCCCC1)C(C)(C)C)C2(C)C)C(=O)C(=O)NC1CC1
5 | 6 nM | 100 nM | – | 1.7 µM·h | 0.5 µM·h | – | – | CCC[C@H](NC(=O)[C@@H]1[C@@H]2[C@H](CN1C(=O)[C@@H](NC(=O)NC1(CS(=O)(=O)N(C(C)C)C3CC3)CCCCC1)C(C)(C)C)C2(C)C)C(=O)C(=O)NC1CC1
6 | 6 nM | 75 nM | 2480 | 0.9 µM·h | 4 µM·h | 5.4 µM·h | – | CN(C1CC1)S(=O)(=O)CC1(NC(=O)N[C@H](C(=O)N2CC3C([C@H]2C(=O)N[C@@H](CCC2CC2)C(=O)C(=O)NC2CC2)C3(C)C)C(C)(C)C)CCCCC1 (single isomer, unassigned)
7 | 2.8 nM | 45 nM | – | 0.1 µM·h | 0.2 µM·h | – | – | CCC[C@H](NC(=O)[C@@H]1[C@@H]2[C@H](CN1C(=O)[C@@H](NC(=O)NC1(CS(=O)(=O)N(C)C(C)(C)CF)CCCCC1)C(C)(C)C)C2(C)C)C(=O)C(=O)NC1CC1
8 | 2 nM | 85 nM | – | 0.6 µM·h | 0.1 µM·h | – | – | CCC[C@H](NC(=O)C1[C@@H]2[C@H](CN1C(=O)[C@@H](NC(=O)NC1([C@@H](C)S(=O)(=O)N(C)C)CCCCC1)C(C)(C)C)C2(C)C)C(=O)C(=O)NC1CC1 (stereo partly drawn)
9 | 49 nM | 20 nM | 55 | – | – | 0.05 µM·h | – | CC(C)(C)[C@H](NC(=O)NC1(C(=O)OCc2ccccc2)CCCCC1)C(=O)N1C[C@H]2[C@@H]([C@H]1C(=O)NC(CC1CC1)C(=O)C(N)=O)C2(C)C (stereo partly drawn)
10 | 4 nM | 55 nM | 20 | – | 0.1 µM·h | – | – | C#CCCC(NC(=O)[C@@H]1[C@@H]2[C@H](CN1C(=O)[C@@H](NC(=O)N[C@H](C(=O)C1CC1)C1CCCCC1)C(C)(C)C)C2(C)C)C(=O)C(=O)NC1CC1 (stereo partly drawn)
11 | 7 nM | 80 nM | – | 0.8 µM·h | 0.8 µM·h | – | – | CCC[C@H](NC(=O)[C@@H]1[C@@H]2[C@H](CN1C(=O)[C@@H](NC(=O)NC1(CS(=O)(=O)N3CCC3)CCCCC1)C(C)(C)C)C2(C)C)C(=O)C(=O)NC1CC1
12 | 15 nM | 60 nM | 113 | 2.2 µM·h | 1.4 µM·h | – | – | CN(C1CC1)S(=O)(=O)CC1(NC(=O)N[C@H](C(=O)N2C[C@H]3[C@@H]([C@H]2C(=O)N[C@@H](CC2CC2)C(=O)C(=O)NC2CC2)C3(C)C)C(C)(C)C)CCCCC1
13 | 8 nM | 45 nM | 135 | 0.3 µM·h | 0.3 µM·h | – | – | CCC[C@H](NC(=O)[C@@H]1[C@@H]2[C@H](CN1C(=O)[C@@H](NC(=O)NC1(CS(=O)(=O)N3CCOCC3)CCCCC1)C(C)(C)C)C2(C)C)C(=O)C(=O)NC1CC1
14 | 8 nM | 55 nM | 82 | 1.8 µM·h | 6.9 µM·h | 3.3 µM·h | – | CCC[C@H](NC(=O)[C@@H]1[C@@H]2[C@H](CN1C(=O)[C@@H](NC(=O)NC1(CS(=O)(=O)N(C)C3CC3)CCCCC1)C(C)(C)C)C2(C)C)C(=O)C(=O)NC1CC1
15 | 4 nM | 20 nM | 340 | 0.1 µM·h | – | – | – | CCC[C@H](NC(=O)[C@@H]1[C@@H]2[C@H](CN1C(=O)[C@@H](NC(=O)NC1(C3CCN(C4CC4)S3(=O)=O)CCCCC1)C(C)(C)C)C2(C)C)C(=O)C(=O)NC1CC1 (single isomer, unassigned)
16 | 22 nM | – | – | – | – | – | – | CCC[C@H](NC(=O)[C@@H]1[C@@H]2[C@H](CN1C(=O)[C@@H](NC(=O)NC1([C@H](C)S(=O)(=O)N(C)C)CCCCC1)C(C)(C)C)C2(C)C)C(=O)C(=O)NC1CC1
17 | 11 nM | 105 nM | 959 | – | – | – | – | CCCC[C@H](NC(=O)[C@@H]1[C@@H]2[C@H](CN1C(=O)[C@@H](NC(=O)NC1(CS(=O)(=O)N(C)C3CC3)CCCCC1)C(C)(C)C)C2(C)C)C(=O)C(=O)NC1CC1
18 | 14 nM | – | – | 0.1 µM·h | – | 0.3 µM·h | 3.1 µM·h | CC(C)(C)NC(=O)N[C@H](C(=O)N1C[C@H]2[C@@H]([C@H]1C(=O)NC(CC1CCC1)C(=O)C(N)=O)C2(C)C)C(C)(C)C (stereo partly drawn) [BOCEPREVIR]
19 | 5 nM | 65 nM | 131 | 1 µM·h | 7.9 µM·h | – | – | CCC[C@H](NC(=O)[C@@H]1[C@@H]2[C@H](CN1C(=O)[C@@H](NC(=O)NC1(CS(=O)(=O)N(CC)C3CC3)CCCCC1)C(C)(C)C)C2(C)C)C(=O)C(=O)NC1CC1
20 | 7 nM | 90 nM | – | 0.3 µM·h | 0.2 µM·h | – | – | CCC[C@H](NC(=O)[C@@H]1[C@@H]2[C@H](CN1C(=O)[C@@H](NC(=O)NC1(CS(=O)(=O)N(C)C3CCC3)CCCCC1)C(C)(C)C)C2(C)C)C(=O)C(=O)NC1CC1
21 | 9 nM | 135 nM | – | – | – | – | – | CCC[C@H](NC(=O)[C@@H]1[C@@H]2[C@H](CN1C(=O)[C@@H](NC(=O)NC1(CS(=O)(=O)N(C)CC3CC3)CCCCC1)C(C)(C)C)C2(C)C)C(=O)C(=O)NC1CC1
22 | 15 nM | 300 nM | 58 | – | – | – | – | CCC[C@H](NC(=O)[C@@H]1[C@@H]2[C@H](CN1C(=O)[C@@H](NC(=O)NC1(CS(=O)(=O)NC)CCCCC1)C(C)(C)C)C2(C)C)C(=O)C(=O)NC1CC1
23 | 8 nM | 55 nM | 36 | 0.6 µM·h | 0.2 µM·h | – | – | CCC[C@H](NC(=O)[C@@H]1[C@@H]2[C@H](CN1C(=O)[C@@H](NC(=O)NC1(CS(=O)(=O)N(C)C(C)(C)C)CCCCC1)C(C)(C)C)C2(C)C)C(=O)C(=O)NC1CC1
